According to ChEMBL document CHEMBL1255303, “In vitro and in vivo antifungal activities of T-2307, a novel arylamidine” (2008):
≈ marks a conversion by molar mass, not a printed value.

What was measured:
Format in all cases: functional
Saccharomyces cerevisiae = assay: Antifungal activity against Saccharomyces cerevisiae ATCC 24657 after 48 hrs by broth microdilution method; conditions: ATCC 24657, 48 h
Procedure, shortened: (§1)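 CLSI M27-A2 (yeasts) / M38-A (moulds) broth microdilution in RPMI 1640 buffered to pH 7.0 with 0.165 M MOPS. Malassezia furfur got the same medium supplemented with glucose, bile salts, glycerol, glycerol monostearate and Tween 20. Final inoculum 0.65 × 10^3–2.5 × 10^3 CFU/ml for yeasts and 0.87 × 10^4–3.8 × 10^4 CFU/ml for filamentous fungi. Incubation at 35°C except M. racemosus and F. solani, which were held at 30°C.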

Candida albicans [1] = assay: Antifungal activity against Candida albicans ATCC 64124 after 47 hrs by broth microdilution method; conditions: ATCC 64124, 47 h
Procedure, shortened: (§2)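 Fluconazole-resistant or susceptible-dose-dependent ATCC C. albicans strains were tested by CLSI M27-A2 broth microdilution in RPMI 1640–0.165 M MOPS, pH 7.0, with a final inoculum of 1.1–1.5 × 10^3 CFU/ml at 35°C for about 47 h. MIC was the lowest concentration with a prominent (~50%) turbidity decrease relative to growth control; amphotericin B was read at complete inhibition.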

Candida albicans [2] = assay: Antifungal activity against Candida albicans TIMM 1623 after 48 hrs by broth microdilution method; conditions: TIMM 1623, 48 h; procedure, shortened: as §1
Fusarium solani = assay: Antifungal activity against Fusarium solani IFO 31093 after 48 hrs by broth microdilution method; conditions: IFO 31093, 48 h; procedure, shortened: as §1
Candida albicans [3] = assay: Antifungal activity against Candida albicans ATCC 64550 after 47 hrs by broth microdilution method; conditions: ATCC 64550, 47 h
Procedure, shortened: (§3)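 Fluconazole-resistant or susceptible-dose-dependent C. albicans ATCC strains were tested by broth microdilution in RPMI 1640-MOPS. Inoculum was 1.1 × 10^3–1.5 × 10^3 CFU/ml, with incubation at 35°C for about 47 h. Yeast MIC was read as about 50% turbidity decrease relative to growth control, except amphotericin B, read at complete inhibition.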

[4] = system: Meyerozyma guilliermondii; assay: Antifungal activity against Candida guilliermondii clinical isolates after 48 hrs by broth microdilution method
Procedure, shortened: (§4)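 Clinical isolates from Japanese hospitals or culture collections were tested by broth microdilution in RPMI 1640-MOPS. Inoculum was 0.57 × 10^3–2.5 × 10^3 CFU/ml for yeasts and 0.4 × 10^4–3.3 × 10^4 CFU/ml for filamentous fungi. Incubation was at 35°C for about 48 h, or 72 h where footnoted. Results were summarised as MIC range, MIC50 and MIC90.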

Aspergillus niger = assay: Antifungal activity against Aspergillus niger NBRC 33023 after 48 hrs by broth microdilution method; conditions: NBRC 33023, 48 h; procedure, shortened: as §1
Candida albicans [5] = assay: Antifungal activity against Candida albicans ATCC MYA-2732 after 47 hrs by broth microdilution method; conditions: ATCC MYA-2732, 47 h; procedure, shortened: as §3
Rhizopus arrhizus = assay: Antifungal activity against Rhizopus oryzae NBRC 31005 after 24 hrs by broth microdilution method; conditions: NBRC 31005, 24 h; procedure, shortened: as §1
Cryptococcus neoformans [6] = assay: Antifungal activity against Cryptococcus neoformans ATCC 90112 after 72 hrs by broth microdilution method; conditions: ATCC 90112, 72 h
Procedure, shortened: (§5)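 CLSI M27-A2 (yeasts) or M38-A (A. fumigatus) broth microdilution in RPMI 1640 buffered to pH 7.0 with 0.165 M MOPS. Final inocula were 0.65–2.5 × 10^3 CFU/ml for yeasts and 0.87–3.8 × 10^4 CFU/ml for filamentous fungi. Incubation was at 35°C for about 48 h (72 h for C. neoformans). MIC was the lowest concentration giving a prominent (~50%) turbidity drop versus growth control; amphotericin B required complete inhibition.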

Candida albicans [7] = assay: Antifungal activity against Candida albicans ATCC MYA-574 after 47 hrs by broth microdilution method; conditions: ATCC MYA-574, 47 h; procedure, shortened: as §3
Pichia kudriavzevii = assay: Antifungal activity against Candida krusei IFO 0584 after 48 hrs by broth microdilution method; conditions: IFO 0584, 48 h; procedure, shortened: as §1
Aspergillus flavus = assay: Antifungal activity against Aspergillus flavus NBRC 6343 after 48 hrs by broth microdilution method; conditions: NBRC 6343, 48 h; procedure, shortened: as §1
Aspergillus fumigatus [8] = assay: Antifungal activity against Aspergillus fumigatus IFM 46895 after 48 hrs by broth microdilution method; conditions: IFM 46895, 48 h; procedure, shortened: as §1
Cryptococcus neoformans [9] = assay: Antifungal activity against Cryptococcus neoformans TIMM 0354 after 72 hrs by broth microdilution method; conditions: TIMM 0354, 72 h; procedure, shortened: as §5
Aspergillus fumigatus [10] = assay: Antifungal activity against Aspergillus fumigatus IFM 49895 after 48 hrs by broth microdilution method; conditions: IFM 49895, 48 h; procedure, shortened: as §1
[11] = system: Meyerozyma guilliermondii; assay: Antifungal activity against Candida guilliermondii IFO 10279 after 48 hrs by broth microdilution method; conditions: IFO 10279, 48 h; procedure, shortened: as §1
Candida albicans [12] = assay: Antifungal activity against Candida albicans ATCC MYA-575 after 47 hrs by broth microdilution method; conditions: ATCC MYA-575, 47 h; procedure, shortened: as §2
Nakaseomyces glabratus = assay: Antifungal activity against Candida glabrata clinical isolates after 48 hrs by broth microdilution method; procedure, shortened: as §4

Compound	MFC (Saccharomyces cerevisiae)	MIC (Saccharomyces cerevisiae)	MIC (Candida albicans [1])	MFC (Candida albicans [2])	MIC (Candida albicans [2])	MFC (Fusarium solani)	MIC (Fusarium solani)	MIC (Candida albicans [3])	MIC50 [4]	MIC90 [4]	MFC (Aspergillus niger)	MIC (Aspergillus niger)	MIC (Candida albicans [5])	MFC (Rhizopus arrhizus)	MIC (Rhizopus arrhizus)	MFC (Cryptococcus neoformans [6])	MIC (Cryptococcus neoformans [6])	MIC (Candida albicans [7])	MFC (Pichia kudriavzevii)	MIC (Pichia kudriavzevii)	also measured
OC(Cn1cncn1)(Cn1cncn1)c1ccc(F)cc1F [FLUCONAZOLE]	> 64 µg/mL	8 µg/mL (≈ 26.1 µM)	> 64 µg/mL	> 64 µg/mL	0.125 µg/mL (≈ 0.408 µM)	> 64 µg/mL	> 64 µg/mL	16 µg/mL (≈ 52.2 µM)	4 µg/mL (≈ 13.1 µM)	8 µg/mL (≈ 26.1 µM)	> 64 µg/mL	> 64 µg/mL	16 µg/mL (≈ 52.2 µM)	> 64 µg/mL	> 64 µg/mL	> 64 µg/mL	1 µg/mL (≈ 3.27 µM)	64 µg/mL (≈ 209 µM)	64 µg/mL (≈ 209 µM)	32 µg/mL (≈ 104 µM)	MFC (Aspergillus flavus): > 64 µg/mL; MIC (Aspergillus flavus): > 64 µg/mL; MFC (Aspergillus fumigatus [8]): > 64 µg/mL; MIC (Aspergillus fumigatus [8]): > 64 µg/mL; MFC (Cryptococcus neoformans [9]): > 64 µg/mL; MIC (Cryptococcus neoformans [9]): 2 µg/mL (≈ 6.53 µM); MFC (Aspergillus fumigatus [10]): > 64 µg/mL; MIC (Aspergillus fumigatus [10]): > 64 µg/mL; MFC [11]: > 64 µg/mL; MIC [11]: 4 µg/mL (≈ 13.1 µM); MIC (Candida albicans [12]): 16 µg/mL (≈ 52.2 µM)
C[C@@H](c1ncncc1F)[C@](O)(Cn1cncn1)c1ccc(F)cc1F [VORICONAZOLE]	> 64 µg/mL	0.125 µg/mL (≈ 0.358 µM)	16 µg/mL (≈ 45.8 µM)	> 64 µg/mL	0.0039 µg/mL (≈ 0.0112 µM)	8 µg/mL (≈ 22.9 µM)	8 µg/mL (≈ 22.9 µM)	0.25 µg/mL (≈ 0.716 µM)	0.0625 µg/mL (≈ 0.179 µM)	0.125 µg/mL (≈ 0.358 µM)	16 µg/mL (≈ 45.8 µM)	0.5 µg/mL (≈ 1.43 µM)	0.25 µg/mL (≈ 0.716 µM)	32 µg/mL (≈ 91.6 µM)	8 µg/mL (≈ 22.9 µM)	> 64 µg/mL	0.0313 µg/mL (≈ 0.0896 µM)	0.25 µg/mL (≈ 0.716 µM)	2 µg/mL (≈ 5.73 µM)	0.125 µg/mL (≈ 0.358 µM)	MFC (Aspergillus flavus): 1 µg/mL (≈ 2.86 µM); MIC (Aspergillus flavus): 0.5 µg/mL (≈ 1.43 µM); MIC50 (Nakaseomyces glabratus): 0.125 µg/mL (≈ 0.358 µM); MIC90 (Nakaseomyces glabratus): 0.5 µg/mL (≈ 1.43 µM); MFC (Aspergillus fumigatus [8]): 4 µg/mL (≈ 11.5 µM); MIC (Aspergillus fumigatus [8]): 0.5 µg/mL (≈ 1.43 µM); MFC (Cryptococcus neoformans [9]): > 64 µg/mL; MIC (Cryptococcus neoformans [9]): 0.0313 µg/mL (≈ 0.0896 µM); MFC (Aspergillus fumigatus [10]): 8 µg/mL (≈ 22.9 µM); MIC (Aspergillus fumigatus [10]): 2 µg/mL (≈ 5.73 µM); MFC [11]: 0.5 µg/mL (≈ 1.43 µM); MIC [11]: 0.0625 µg/mL (≈ 0.179 µM); MIC (Candida albicans [12]): 0.0625 µg/mL (≈ 0.179 µM)
